# Where two headings read alike, the source gives them in different places.
# Assays:
# CYP450 2D6 = CYP450 2D6 (Homo sapiens, UniProt P10635); assay: CYP450 inhibition, recombinant isoform; type: in vitro ADME
# In short: (§1)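 Recombinant human CYP450 isoforms were incubated with isoform-specific probe substrates; for CYP3A4 these were midazolam and testosterone. Inhibition was quantified by LC-MS/MS analysis of probe-substrate turnover.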
# hERG channel = hERG channel (Homo sapiens, UniProt Q12809); assay: Patch-Xpress patch-clamp hERG assay in HEK-293 cells; type: cell-based
# NK3 = NK3 (Homo sapiens, UniProt P29371); assay: CEREP off-target radioligand binding panel; conditions: read-out: inhibition of ligand binding
# In short: (§2)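 CEREP secondary-pharmacology panel of 55 receptors, transporters and ion channels. Test compound at 10 µM was assessed for inhibition of binding of a radiolabelled reference ligand specific to each target. Result is percent inhibition of ligand binding.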
# [1] = Plasma protein binding, equilibrium dialysis; type: in vitro ADME; conditions: human
# In short: (§3)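 Equilibrium dialysis of test compound in human, rat or mouse plasma against buffer across a semipermeable membrane. Compound concentrations in both compartments were measured by LC/MS, and percent bound was derived from them.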
# [2] = Plasma protein binding, equilibrium dialysis; type: in vitro ADME; conditions: rat
# In short: as §3
# [3] = Metabolite profile in hepatocytes; type: in vitro ADME; conditions: metabolite profiling in five species (mouse, rat, dog, NHP, human)
# In short: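 Test compound at 1 µM was incubated at 37°C for 4 h with cryopreserved hepatocytes from mouse, rat, dog, monkey or human. Metabolite masses and relative abundance came from HPLC/MS/MS peak areas. Structures were characterised by LC/MS/MS on a Q-Trap instrument.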
# [4] = test system: chloride channel (γ-aminobutyric acid–gated); assay: CEREP off-target radioligand binding panel; conditions: 10 µM
# In short: as §2
# [5] = test system: Aβ38, Aβ40, Aβ42 in plasma; assay: Acute single-dose escalation and time course efficacy in NHPs; type: in vivo, cynomolgus macaque
# In short: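 Cynomolgus macaques, two male and two female. Escalation phase: single nasogastric doses of 0, 10, 30, 100 and 200 mg/kg, with blood taken 4 h post-dose. Repeat phase: 200 mg/kg for 2 d, then 100 mg/kg for 5 d, with blood on days 1 and 7 at predose and 1, 2, 4, 8 and 24 h. K3EDTA plasma was stored at ≤ −60°C. Aβ38/40/42 were measured by MSD multiplex assay.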
# [6] = test system: Aβ42, Aβ40, Aβ38 in plasma, brain and CSF; assay: 9-d repeat-dose pharmacodynamics in male Sprague-Dawley rats; type: in vivo, rat; conditions: 5 mg/kg po daily 9 d, 4 h post dose
# In short: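 Male Sprague-Dawley rats, n = 14 per dose level, received vehicle (80% PEG 400, 20% water, 0.1% Tween 20) or test compound at 5, 25 or 50 mg/kg orally once daily for 9 d. Sampling was 4 h after the day-9 dose: plasma, brain extracts, and CSF from the cisterna magnum. Aβ38/40/42 were measured by MSD multiplex assay. Results are mean ± SEM, analysed by ANOVA.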
# [7] = test system: Aβ42 and Aβ40 levels in plasma and brain; assay: 9-d repeat-dose efficacy in C57BL/6J mice; type: in vivo, mouse; conditions: 10 mg/kg/d for 9 d
# histamine H1 = histamine H1 (Homo sapiens, UniProt P35367); assay: CEREP off-target radioligand binding panel; conditions: read-out: inhibition of ligand binding
# In short: as §2
# CYP450 2C19 = CYP450 2C19 (Homo sapiens, UniProt P33261); assay: CYP450 inhibition, recombinant isoform; type: in vitro ADME
# In short: as §1
# [8] = GLP cardiopulmonary safety pharmacology study in NHPs; type: in vivo, NHP; conditions: NHPs, 10, 30 and 60 mg/kg
# [9] = Human PK and 50% effective dose projection
# sodium channel (Site 2) = assay: CEREP off-target radioligand binding panel; conditions: 10 µM
# In short: as §2
# dopamine D1 = dopamine D1 (Homo sapiens, UniProt P21728); assay: CEREP off-target radioligand binding panel; conditions: read-out: inhibition of ligand binding
# In short: as §2
# CYP450 1A2 = target: T1, CYP450 1A2 (Homo sapiens, UniProt P05177); assay: CYP450 inhibition, recombinant isoform; type: in vitro ADME
# T1 sequence (P05177 1-516): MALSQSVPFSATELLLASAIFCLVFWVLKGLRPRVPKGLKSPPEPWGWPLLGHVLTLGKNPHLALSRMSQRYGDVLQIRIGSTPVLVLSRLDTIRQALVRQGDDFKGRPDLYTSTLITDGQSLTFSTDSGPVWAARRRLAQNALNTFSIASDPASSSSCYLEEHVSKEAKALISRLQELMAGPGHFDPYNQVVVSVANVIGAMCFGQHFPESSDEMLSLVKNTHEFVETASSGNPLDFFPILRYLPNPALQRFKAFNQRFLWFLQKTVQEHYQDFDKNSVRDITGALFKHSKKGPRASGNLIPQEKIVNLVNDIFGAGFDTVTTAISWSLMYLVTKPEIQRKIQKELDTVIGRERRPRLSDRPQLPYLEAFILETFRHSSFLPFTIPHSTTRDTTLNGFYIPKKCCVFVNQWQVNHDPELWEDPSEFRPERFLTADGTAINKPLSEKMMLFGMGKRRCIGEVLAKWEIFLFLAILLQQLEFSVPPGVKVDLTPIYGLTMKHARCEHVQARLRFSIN
# In short: as §1
# [10] = Kinetic aqueous solubility, PBS pH 7.4; type: physicochemical; conditions: PBS buffer, pH 7.4, aqueous buffer, kinetic from dmso stock
# In short: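 Kinetic solubility in PBS at pH 7.4, read by UV/Vis absorbance and reported in micromolar.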
# [11] = Liver microsomal stability, mouse; type: in vitro ADME; conditions: liver microsomes
# In short: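 Test compound at 1 µM was incubated for 30 min with liver microsomes at 1 mg/ml (human, rat or mouse). Result is percent of parent compound remaining.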
# cerebral amyloidosis = assay: Immunohistochemistry of amyloid deposition; type: in vivo, mouse; conditions: 25 mg/kg/d, 3 mo
# In short: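 Female PSAPP mice began treatment at 90 or 180 d of age with vehicle (PEG 400/water/Tween 20) or test compound 25 mg/kg/d by oral gavage for 3 mo. Cerebral amyloid deposition in cortex and hippocampus was assessed by immunohistochemistry with anti-Aβ mAb 3D6, alongside Iba1 staining for microgliosis.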
# CYP450 3A4 = CYP450 3A4 (Homo sapiens, UniProt P08684); assay: CYP450 inhibition, recombinant isoform; type: in vitro ADME
# In short: as §1
# Sequence of hERG channel (Q12809 whole entry): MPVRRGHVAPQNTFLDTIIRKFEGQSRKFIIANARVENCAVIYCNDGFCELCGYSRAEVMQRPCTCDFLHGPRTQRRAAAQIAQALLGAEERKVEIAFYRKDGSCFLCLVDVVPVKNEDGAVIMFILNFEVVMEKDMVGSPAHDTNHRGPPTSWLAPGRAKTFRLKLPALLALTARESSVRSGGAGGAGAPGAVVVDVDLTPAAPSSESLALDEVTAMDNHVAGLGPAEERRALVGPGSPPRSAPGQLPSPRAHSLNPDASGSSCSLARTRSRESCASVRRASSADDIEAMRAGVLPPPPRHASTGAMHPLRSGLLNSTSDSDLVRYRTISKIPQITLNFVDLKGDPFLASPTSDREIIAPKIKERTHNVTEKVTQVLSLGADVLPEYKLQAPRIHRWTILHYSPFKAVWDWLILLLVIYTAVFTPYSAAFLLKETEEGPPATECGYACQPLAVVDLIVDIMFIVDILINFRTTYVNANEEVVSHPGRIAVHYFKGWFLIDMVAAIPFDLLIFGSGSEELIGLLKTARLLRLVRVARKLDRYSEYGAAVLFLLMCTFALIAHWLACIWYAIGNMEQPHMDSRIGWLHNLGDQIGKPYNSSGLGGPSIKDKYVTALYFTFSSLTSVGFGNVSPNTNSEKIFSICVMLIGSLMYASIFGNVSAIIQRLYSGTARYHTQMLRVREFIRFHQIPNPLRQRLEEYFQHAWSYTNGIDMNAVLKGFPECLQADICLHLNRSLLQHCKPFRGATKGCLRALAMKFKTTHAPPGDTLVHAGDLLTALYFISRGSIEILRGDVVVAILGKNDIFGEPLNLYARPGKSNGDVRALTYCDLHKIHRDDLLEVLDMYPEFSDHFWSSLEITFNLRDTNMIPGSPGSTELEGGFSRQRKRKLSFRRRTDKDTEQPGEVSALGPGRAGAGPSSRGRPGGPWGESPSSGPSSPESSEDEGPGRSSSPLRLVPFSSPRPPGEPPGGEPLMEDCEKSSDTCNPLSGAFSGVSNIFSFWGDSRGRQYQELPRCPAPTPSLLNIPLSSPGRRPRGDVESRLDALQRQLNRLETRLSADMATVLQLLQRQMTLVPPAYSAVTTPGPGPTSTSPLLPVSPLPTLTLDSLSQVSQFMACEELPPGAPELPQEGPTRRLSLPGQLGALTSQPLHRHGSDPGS
# Sequence of CYP450 3A4 (P08684 whole entry, canonical isoform): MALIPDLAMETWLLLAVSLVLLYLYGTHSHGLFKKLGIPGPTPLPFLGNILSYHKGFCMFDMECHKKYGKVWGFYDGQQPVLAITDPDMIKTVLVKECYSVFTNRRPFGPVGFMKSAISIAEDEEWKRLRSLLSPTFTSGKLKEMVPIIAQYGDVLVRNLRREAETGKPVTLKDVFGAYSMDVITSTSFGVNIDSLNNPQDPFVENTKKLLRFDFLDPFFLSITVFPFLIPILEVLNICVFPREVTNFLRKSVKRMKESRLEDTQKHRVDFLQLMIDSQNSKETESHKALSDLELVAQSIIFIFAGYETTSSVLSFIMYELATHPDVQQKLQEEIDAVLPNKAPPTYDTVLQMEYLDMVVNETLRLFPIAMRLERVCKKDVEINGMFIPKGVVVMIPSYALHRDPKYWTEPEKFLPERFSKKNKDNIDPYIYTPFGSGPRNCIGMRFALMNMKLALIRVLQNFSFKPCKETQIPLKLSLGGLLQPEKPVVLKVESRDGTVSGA
# Sequence of CYP450 2D6 (P10635 whole entry, canonical isoform): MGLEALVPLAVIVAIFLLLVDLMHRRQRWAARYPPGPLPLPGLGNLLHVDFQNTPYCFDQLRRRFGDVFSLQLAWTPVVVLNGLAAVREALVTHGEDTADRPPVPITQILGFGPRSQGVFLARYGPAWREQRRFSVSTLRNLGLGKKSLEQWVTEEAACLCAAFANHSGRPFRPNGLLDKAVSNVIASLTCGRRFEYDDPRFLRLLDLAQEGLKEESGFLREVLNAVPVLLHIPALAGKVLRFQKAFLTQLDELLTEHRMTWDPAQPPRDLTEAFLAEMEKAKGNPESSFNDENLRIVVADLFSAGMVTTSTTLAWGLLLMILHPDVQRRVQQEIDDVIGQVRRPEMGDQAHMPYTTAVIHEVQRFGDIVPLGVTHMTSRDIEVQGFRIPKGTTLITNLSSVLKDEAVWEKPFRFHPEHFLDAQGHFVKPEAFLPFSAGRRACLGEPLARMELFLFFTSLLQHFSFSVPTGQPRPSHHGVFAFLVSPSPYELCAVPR
# Sequence of CYP450 2C19 (P33261 whole entry, canonical isoform): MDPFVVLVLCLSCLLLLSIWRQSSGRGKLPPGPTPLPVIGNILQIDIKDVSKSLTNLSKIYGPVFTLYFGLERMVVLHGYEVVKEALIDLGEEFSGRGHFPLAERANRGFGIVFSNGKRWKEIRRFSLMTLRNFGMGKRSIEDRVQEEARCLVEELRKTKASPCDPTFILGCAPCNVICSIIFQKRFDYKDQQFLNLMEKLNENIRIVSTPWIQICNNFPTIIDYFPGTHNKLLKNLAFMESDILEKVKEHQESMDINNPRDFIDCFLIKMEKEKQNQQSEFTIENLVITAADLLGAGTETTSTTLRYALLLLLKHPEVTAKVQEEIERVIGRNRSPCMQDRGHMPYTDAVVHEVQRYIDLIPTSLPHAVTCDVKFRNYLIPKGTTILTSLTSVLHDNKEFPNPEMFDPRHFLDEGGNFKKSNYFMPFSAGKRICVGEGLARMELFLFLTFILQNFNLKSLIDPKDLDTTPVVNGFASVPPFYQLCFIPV
# Sequence of dopamine D1 (P21728 whole entry): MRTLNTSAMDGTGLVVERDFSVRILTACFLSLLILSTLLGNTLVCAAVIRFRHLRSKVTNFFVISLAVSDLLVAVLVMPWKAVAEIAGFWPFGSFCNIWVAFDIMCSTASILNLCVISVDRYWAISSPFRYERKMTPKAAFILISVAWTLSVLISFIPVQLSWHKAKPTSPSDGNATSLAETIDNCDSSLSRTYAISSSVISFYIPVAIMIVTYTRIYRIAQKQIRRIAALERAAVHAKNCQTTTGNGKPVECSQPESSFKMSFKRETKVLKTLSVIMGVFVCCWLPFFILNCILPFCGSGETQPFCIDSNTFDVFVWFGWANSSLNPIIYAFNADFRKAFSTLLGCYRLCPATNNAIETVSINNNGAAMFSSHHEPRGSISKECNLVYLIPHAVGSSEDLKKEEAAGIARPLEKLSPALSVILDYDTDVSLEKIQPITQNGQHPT
# Sequence of histamine H1 (P35367 whole entry): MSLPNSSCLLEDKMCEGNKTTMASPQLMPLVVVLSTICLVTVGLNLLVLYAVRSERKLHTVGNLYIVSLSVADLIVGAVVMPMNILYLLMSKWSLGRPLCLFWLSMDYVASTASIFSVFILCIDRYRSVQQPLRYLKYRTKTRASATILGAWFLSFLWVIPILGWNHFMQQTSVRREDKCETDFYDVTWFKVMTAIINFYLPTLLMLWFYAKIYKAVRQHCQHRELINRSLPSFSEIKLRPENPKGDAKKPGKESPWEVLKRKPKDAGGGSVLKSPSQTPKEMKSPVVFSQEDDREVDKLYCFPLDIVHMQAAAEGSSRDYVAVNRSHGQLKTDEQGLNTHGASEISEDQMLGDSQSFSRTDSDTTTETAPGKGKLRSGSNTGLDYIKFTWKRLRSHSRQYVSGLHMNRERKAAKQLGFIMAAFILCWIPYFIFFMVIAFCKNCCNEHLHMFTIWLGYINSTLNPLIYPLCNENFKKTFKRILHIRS
# Sequence of NK3 (P29371 whole entry): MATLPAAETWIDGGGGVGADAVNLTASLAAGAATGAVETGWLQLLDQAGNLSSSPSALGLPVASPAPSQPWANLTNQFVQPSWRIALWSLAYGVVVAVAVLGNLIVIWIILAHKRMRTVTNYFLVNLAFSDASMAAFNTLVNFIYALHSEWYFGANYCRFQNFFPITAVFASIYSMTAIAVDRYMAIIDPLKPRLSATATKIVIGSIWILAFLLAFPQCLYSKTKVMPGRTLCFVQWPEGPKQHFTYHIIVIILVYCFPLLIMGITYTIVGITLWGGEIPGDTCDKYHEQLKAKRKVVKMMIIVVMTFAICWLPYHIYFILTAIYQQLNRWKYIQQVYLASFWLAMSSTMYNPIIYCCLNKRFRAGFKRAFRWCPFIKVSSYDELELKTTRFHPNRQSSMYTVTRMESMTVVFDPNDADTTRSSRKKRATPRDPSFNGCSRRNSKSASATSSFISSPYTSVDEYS
smiles,measurement,setting,value
"COc1nc(-c2cc(C)c(N[C@@H](C)c3cc(F)cc(F)c3)nn2)ccc1-n1cnc(C)c1 [Compound 2, (S)-N-(1-(3,5-difluorophenyl)ethyl)-6-(6-methoxy-5-(4-methyl-1H-imidazol-1-yl)pyridin-2-yl)-4-methylpyridazin-3-amine]",IC50,CYP450 2D6,11 µM
same,IC50,hERG channel,7.3 µM
same,safety margin between Aβ42 IC50 and hERG IC20,hERG channel,> 100 fold
same,IC20,"hERG channel; human, HEK-293 cells expressing hERG",1.3 µM
same,inhibition at 10 µM,NK3,> 50%
same,% PPB H,[1],99.8%
same,% PPB R,[2],99.9%
same,major metabolites,[3],no major metabolites
same,unique human metabolites,[3],absence of any unique human metabolites
same,inhibition of ligand binding,[4],Greater than 50%
same,effect on levels of Aβ38 in plasma,[5],did not affect
same,sustained lowering of plasma Aβ42 and Aβ40 peptides,"[5]; 200 mg/kg, day 1 of repeat-dosing phase, for over 24 h",~70%
same,Brain % Aβ42 ∆ vs vehicle (↓ reduction),[6],54%
same,Brain %Aβ40 ∆ vs vehicle (↓ reduction),[6],29%
same,CSF % Aβ42 ∆ vs vehicle (↓ reduction),[6],41%
same,CSF %Aβ40 ∆ vs vehicle (↓ reduction),[6],29%
same,Plasma % Aβ40 ∆ vs vehicle (↓ reduction),[6],57%
same,Plasma % Aβ42 ∆ vs vehicle (↓ reduction),[6],78%
same,elimination of detectable Aβ42 in brain,[7],100%
same,reduction in plasma Aβ42 levels,[7],> 90%
same,inhibition at 10 µM,histamine H1,> 50%
same,IC50,CYP450 2C19,12 µM
same,"effect on electrocardiogram parameters, including corrected QT interval",[8],no significant effect
same,fabs in humans (expected),[9],~90%
same,predicted human CL,"[9]; allometric scaling from mouse, rat, NHP",~0.3 L/h/kg
same,AUC,"[9]; human, plasma",4.32 µg·h/mL
same,inhibition of ligand binding,sodium channel (Site 2),Greater than 50%
same,inhibition at 10 µM,dopamine D1,> 50%
same,IC50,CYP450 1A2,12 µM
same,solubility kinetic,[10],< 1.3 µM
same,"remaining at 0.5 h, 1 µM",[11],91%
same,"attenuation of cerebral amyloidosis (mAb 3D6), cortex and hippocampus","cerebral amyloidosis; 6-mo-old PSAPP mice (prophylactic group), P < 0.01",greater than twofold
same,"cerebral amyloidosis (mAb 3D6), cortex and hippocampus, vs vehicle","cerebral amyloidosis; 9-mo-old PSAPP mice (disease-modifying group), P < 0.03",statistically significant decrease
same,IC50,CYP450 3A4,9.4 µM
same,IC50,"CYP450 3A4; CYP450 IC50 3A4 (m), probe substrate midazolam",42 µM

# From PMC7931646 (The Journal of Experimental Medicine, 2021)
